Rows were chosen to be rich in hits. Some 1% of all compounds tested hit in one or more screens of this group.
procasp3 activ – activators of human procaspase-3 D3A mutant, primary screen, biochemical, absorbance, PC-3 D3A mutant, single concentration; Caspase-3 (Homo sapiens), P42574; recombinant procaspase-3 D3A, Ac-DEVD-pNA absorbance 405 nm; activation, % at 8.5 µM; 0.11% of 330,000 active; AID 463141, 2010;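 active means activation above the mean of all tested compounds plus 3 SD, cut at about 21% in these data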;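 further: 0% = DMSO alone and 100% = DMSO wells spiked with extra 5 µM PC-3 D3A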
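Assay system – Procaspase-3 D3A mutant, all three cleavage aspartates alanine · Controls – DMSO-only low control, 5 µM PC-3 D3A high control · Schedule – 1 h compound preincubation, 2 h substrate hydrolysis at 25 °C · Signal – 405 nm absorbance of p-nitroaniline, reads at 0 and 120 min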
Fam108B counter – mouse Fam108B serine hydrolase inhibitors, primary screen, counter-screen for RBBP9 inhibitor project, biochemical, fluorescence polarization; recombinant Fam108B, FP-Rh probe fluorescence polarization; inhibition, % at 9.51 µM; 0.33% of 300,000 active;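 active means inhibition above the screen mean inhibition plus 3 SD, computed separately per campaign, cut at about 18% in these data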;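 further: inhibitors lower polarization as less probe binds the enzyme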
PME-1 primary – PME-1 inhibitors via competitive probe labeling, primary screen, biochemical, fluorescence polarization, FP-Rh probe, HTS | Protein phosphatase methylesterase 1 (Homo sapiens), Q9Y570 | recombinant PME-1 | inhibition, % at 5.9 µM | 0.53% of 320,000 active | AID 2130, 2009;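 active means inhibition above the campaign mean of all compounds plus 3 SD, cut at about 26% in these data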;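 further: competitive labeling of PME-1 active site by serine hydrolase directed probe; 0% = PME-1 with DMSO and 100% = wells lacking PME-1 enzyme; inhibitors block probe labeling so polarization falls and inhibition rises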
LYPLA1 counter – LYPLA1 inhibitors, primary screen, counter-screen for PME1 inhibitor project, biochemical, fluorescence polarization, FP-Rh probe ABPP; recombinant LYPLA1; 0.16% of 320,000 active; inhibition, % at 5.9 µM; Acyl-protein thioesterase 1 (Homo sapiens), O75608; AID 2174, 2009;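 active means inhibition above the mean of all tested compounds plus 3 SD, set per campaign, cut at about 14% in these data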;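 further: inhibitors block serine hydrolase probe labeling of LYPLA1 so polarization falls; 0% = enzyme with DMSO and 100% = wells lacking LYPLA1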
Target sequence (O75608 whole entry, looked up): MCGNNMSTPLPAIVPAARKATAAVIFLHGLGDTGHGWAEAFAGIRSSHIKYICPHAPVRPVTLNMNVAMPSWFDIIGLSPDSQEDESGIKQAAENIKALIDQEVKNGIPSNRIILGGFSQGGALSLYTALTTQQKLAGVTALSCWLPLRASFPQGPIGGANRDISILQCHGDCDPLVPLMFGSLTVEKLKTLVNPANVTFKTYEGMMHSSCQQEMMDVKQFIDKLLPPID
LYPLA2 counter – LYPLA2 inhibitors, primary screen, counter-screen for PME1 inhibitor project, biochemical, fluorescence polarization, FP-Rh probe ABPP; inhibition, % at 5.9 µM; Acyl-protein thioesterase 2 (Homo sapiens), O95372; AID 2177, 2009; 0.38% of 320,000 active; recombinant LYPLA2;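 active means inhibition above the screen-wide mean plus 3 SD, limit set per campaign, cut at about 26% in these data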;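 further: 0% = LYPLA2 with DMSO and 100% = wells lacking LYPLA2 enzyme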
proCasp7 act – procaspase-7 activators, primary screen, counter-screen for procaspase-3 activator project, biochemical, absorbance, HTS, human. Caspase-7 (Homo sapiens), P55210. recombinant procaspase-7, Ac-DEVD-pNA absorbance 405 nm; D23A/D198A/D206A triple mutant, cannot self-cleave; scale: DMSO 0, 5 µM enzyme 100. activation, % at 8.5 µM. 0.093% of 330,000 active. AID 463210, 2010;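 active means percent activation above the screen-wide mean plus 3 SD, cut at about 25% in these data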
Target sequence (P55210 whole entry D23A/D198A/D206A): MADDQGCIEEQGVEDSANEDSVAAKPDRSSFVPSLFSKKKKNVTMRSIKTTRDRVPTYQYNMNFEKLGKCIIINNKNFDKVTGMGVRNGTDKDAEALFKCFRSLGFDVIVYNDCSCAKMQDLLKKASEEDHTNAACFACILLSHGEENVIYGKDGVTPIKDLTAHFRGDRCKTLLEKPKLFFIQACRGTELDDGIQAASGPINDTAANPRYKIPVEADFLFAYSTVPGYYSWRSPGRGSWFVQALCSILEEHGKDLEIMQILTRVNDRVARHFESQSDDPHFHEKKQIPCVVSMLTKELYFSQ
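Replicates: singlicate. Assay system: Procaspase-7 triple mutant (PC-7 D3A). Signal: 405 nm absorbance of p-nitroaniline. Times: 1 h preincubation, 2 h reaction. Buffer or medium: Zinc-free HEPES pH 7.4 with 300 mM NaCl, 0.01% Triton X-100. Also added: DEVD-pNA substrate. Benchmarks: DMSO wells as 0%, DMSO with 5 µM added PC-7 as 100%.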
Fam108b confirm – mouse Fam108b serine hydrolase inhibitors, confirmation, counter-screen for RBBP9 inhibitor project, biochemical, fluorescence polarization, triplicate; recombinant Fam108b, FP-Rh probe fluorescence polarization; 44% of 930 active; AID 1978, 2009; shares compounds with Fam108B counter; inhibition, % at 9.51 µM;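 active means inhibition above a limit from the primary screen, the mean over all compounds plus 3 SD, cut at about 19% in these data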;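 further: 0% = median of active Fam108b wells and 100% = catalytically dead S170A mutant; inhibitors free the probe so polarization falls as inhibition rises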
Fam108b ABPP HTS – inhibition of mouse Fam108b by HTS hits, late-stage follow-up, biochemical, gel-based ABPP, soluble recombinant form | inhibition, % at 20 µM | 44% of 260 active | shares compounds with Fam108B counter | fluorophosphonate probe; in the data active means inhibition above about 40%
LYPLA1 confirm – LYPLA1 inhibitors, retest, confirmation, counter-screen for PME1 inhibitor project, biochemical, fluorescence polarization, FP-Rh probe ABPP; AID 2233, 2010; inhibition, % at 5.9 µM; 69% of 480 active; recombinant LYPLA1; shares compounds with LYPLA1 counter;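 active means mean inhibition across replicates above the hit cutoff set in the primary screen, cut at about 15% in these data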;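 further: loss of FP-Rh probe labeling of LYPLA1 seen as lower polarization; 0% = LYPLA1 with DMSO and 100% = wells lacking LYPLA1 enzyme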
LYPLA2 conf – LYPLA2 inhibitors, retest, confirmation, counter-screen for PME1 inhibitor project, biochemical, fluorescence polarization, FP-Rh probe ABPP; shares compounds with LYPLA2 counter; recombinant LYPLA2; inhibition, % at 5.9 µM; 72% of 1,100 active;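 active means mean inhibition across replicates above the hit cutoff set in the primary screen, cut at about 26% in these data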;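 further: blocked labeling of the enzyme by serine hydrolase FP-Rh probe lowers polarization; 0% = enzyme with DMSO and 100% = wells lacking LYPLA2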
Active calls of the source: *; · = no result given.

SMILES | procasp3 activ | Fam108B counter | PME-1 primary | LYPLA1 counter | LYPLA2 counter | proCasp7 act | Fam108b confirm | LYPLA1 confirm | LYPLA2 conf | others
CC(=O)c1ccc(S(=O)(=O)N2CCN(C(=O)c3ccc(-n4nc(C)c(Cl)c4C)cc3)CC2)cc1 | 2.1 | · | 1.6 | -2.8 | -8.7 | -4.7 | · | · | ·
CN(CCC#N)C(=O)COC(=O)C1c2ccccc2Oc2ccccc21 | 8.7 | 0.6 | -5.7 | 1.9 | -6.2 | -3.0 | · | · | ·
O=C(O)c1cccc(-c2ccc(/C=N/Nc3ccc([N+](=O)[O-])cc3)o2)c1 | -11.6 | 22.6* | 32.6* | 10.2 | 31.1* | -3.1 | 20.1* | · | 27.2*
CN(C(=O)c1ccc(NC(=O)Cc2ccc(NC(=O)C3CCN(C(=O)C4CC4)CC3)cc2)cc1)C1CC1 | 5.1 | · | 1.3 | 3.8 | 4.9 | 2.5 | · | · | ·
COc1cc(Br)c(C(=O)c2nccc3cc(OC)c(OC)cc23)cc1OC | -0.3 | 62.6* | 22.2 | 43.9* | 56.8* | 1.1 | 62.4* | 15.6* | 84.6* | Fam108b ABPP HTS=0.0
COC1=CC(=O)C(O)=C(CCCCCCC/C=C/CCCCCCCC2=C(O)C(=O)C=C(OC)C2=O)C1=O | 3.9 | 47.1* | 22.1 | 56.2* | 50.9* | -3.9 | 51.5* | 71.9* | 35.7*
O=C1NC(=Nc2ccccc2Cl)S/C1=C\c1cc([N+](=O)[O-])ccc1O | -6.4 | 33.0* | -19.5 | 27.1* | 4.0 | -11.4 | 41.8* | 30.9* | · | Fam108b ABPP HTS=30.0
O=C(Nc1ccc(O)cc1)c1cccc(Oc2ccc([N+](=O)[O-])cc2)c1 | -9.6 | 3.5 | 4.7 | 1.4 | 17.5 | -0.7 | · | · | ·
Cc1cc2c(N)cccc2nn1 | -14.2 | 25.0* | 57.9* | 46.8* | 52.1* | -25.1 | 15.8 | 2.8 | 45.7*
NC(=O)C1CCN(C2=C(NS(=O)(=O)c3ccccc3)C(=O)c3ccccc3C2=O)CC1 | -0.9 | -0.3 | 2.4 | 0.7 | 2.2 | 1.0 | · | · | ·
Nc1c(N2CCCC2)cc(Cl)c2nonc12 | 1.4 | 54.3* | 31.3* | 72.1* | 72.2* | -12.8 | 42.3* | 0.0 | -1.4 | Fam108b ABPP HTS=0.0
Cc1ccc(C2SCCN2C(=O)c2ccc([N+](=O)[O-])cc2)cc1 (stereo not given) | -1.9 | -3.5 | 1.1 | -2.8 | -1.7 | 6.2 | · | · | ·
COc1cccc2c1C(=O)c1c(O)c3c(c(O)c1C2=O)C[C@@](O)(C(=O)CO)C[C@@H]3O[C@H]1C[C@H](N)[C@H](O)[C@H](C)O1 | 3.7 | 31.9* | 47.7* | 59.5* | 42.6* | -20.2 | 34.1* | 52.4* | 26.8* | Fam108b ABPP HTS=65.0*
CC(=O)c1ccc(N2CCN(c3ccc(C(N)=O)cc3[N+](=O)[O-])CC2)cc1 | 4.7 | -0.6 | 7.3 | 10.1 | 23.0 | -6.1 | · | · | ·
O=C(CSc1ccc([N+](=O)[O-])cn1)Nc1ccc2[nH]c(=O)[nH]c2c1 | -0.9 | -1.7 | 2.6 | -0.3 | 4.8 | -4.4 | · | · | ·
Cc1nc2ccccc2n2c(O)c(CC(=O)O)cc12 | -11.2 | 18.3* | 22.3 | 12.2 | 26.6* | -19.8 | 10.5 | · | 9.6
